Assay results published in ChEMBL document CHEMBL1123395, “Correlation of the in vitro cytotoxic and in vivo antitumor activities of gold(I) coordination complexes” (J Med Chem, 1986).
pIC50: −log10 of the molar value.

Assays:
[1] = test system: B16; test: Concentration that reduces the number of colonies formed by 50% in a clonogenic assay with B16 mouse melanoma cells.; type: functional, cell-based
Method in brief: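 B16 melanoma F10 monolayers were grown in MEM with 10% calf serum. Cells were plated at 5000/plate and attached overnight. They were exposed to compound for 2 h, diluted from a 2 mM ethanol stock into MEM, then washed with PBS. Colonies of more than 50 cells were grown for 5 days at 37 °C and stained with crystal violet, in triplicate. IC50 is the 50% reduction in colonies versus controls.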

[2] = test system: P388; test: Concentration that reduces the number of colonies formed by 50% in a clonogenic assay with P388 leukemia cells.; type: functional, cell-based, Mus musculus
Method in brief: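 P388 cells were kept in suspension culture. Colony-forming assay was run in 0.17% agarose, with colony formation and IC50 (50% reduction in colonies versus controls) measured as in the B16 assay. That assay used a 2 h exposure and 5 days of colony growth.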

[3] = test system: P388; test: Ratio of in vitro cytotoxic potency in P388 / B16 cell lines; type: functional, cell-based; settings: Mus musculus
Method in brief: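 Ratio of IC50 in the P388 colony-forming assay (0.17% agarose) to IC50 in the B16 clonogenic assay. Both assays used a 2 h drug exposure and counted colonies against controls.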

[4] = test system: Mus musculus; test: Maximally tolerated dose (MTD) in tumor bearing mice on a daily times 5 ip regimen.; type: functional, organism-based
Method in brief: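 B6D2F1 mice inoculated ip with 10^6 P388 leukemia cells, randomized into groups of six after the inoculum was checked sterile in thioglycolate broth. Dosing ip on days 1-5, starting 24 h after inoculation. Vehicle was DMA, ethanol and Cremophor (10% final), diluted with saline for lower doses and prepared just before injection. Mortality monitored daily up to 45 days.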

[5] = test system: P388; test: Antitumor activity expressed as increase in median life span (ILS) measured in mice inoculated (ip) with P388 leukemia cells; type: functional, organism-based; settings: Mus musculus
Method in brief: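 Mice B6D2F1, inoculated ip with 10^6 P388 leukemia cells. After 24 h, with the inoculum confirmed free of bacteria by thioglycolate broth, mice were randomized into groups of six. Dosing was ip on days 1-5. The vehicle held DMA, ethanol and Cremophor at 10% final, with dilutions in saline. Mice were monitored daily for 45 days. ILS is the % increase in MST over untreated controls. The value reported is the maximum ILS from dose-response studies bracketing the maximally tolerated dose.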

Substance	pIC50 [1]	pIC50 [2]	Ratio [3]	MTD [4] [µM/kg]	ILSmax [5] [%]
GOLD SODIUM THIOMALATE [listing 1 of 2 here]	4.22	4.00	–	–	–
GOLD SODIUM THIOMALATE [listing 2 of 2 here]	–	–	1.67	300	24
